In ChEMBL document CHEMBL1125277, “Novel cerebroprotective agents with central nervous system stimulating activity. 1. Synthesis and pharmacology of 1-amino-7-hydroxyindan derivatives” (1991):

What was measured:
Format in all cases: functional
Mus musculus [1] = test: Antihypoxic effect tested by the survival time (SVT) in mice at a dose of 100 mg/kg; set-up: unit: % of control
Outline: (§1)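 Male ICR mice (20–30 g), groups of 10, dosed 0.25 h (iv, sc or ip) or 1 h (oral) before test. Mice placed in desiccator evacuated to 210 mmHg. Survival time measured from pump start to cessation of respiration, capped at 900 s. Activity expressed as % of control survival time; Wilcoxon sum test.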

Mus musculus [2] = test: Time of recovery of spontaneous movement (SMT) in seconds was measured after administration of 100 mg/kg orally in mice for the promotional effect on recovery from coma
Outline: (§2)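 Male ICR mice (20–30 g) were dosed orally 1 h before concussion was induced, and saline-dosed mice served as controls. Times to recovery of righting reflex and of spontaneous movement were recorded in seconds. Brains were examined post mortem, and mice with contused brain wounds were excluded. Statistics used the Wilcoxon sum test.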

Mus musculus [3] = test: Time of recovery of righting reflux (RRT) in seconds was measured after administration of 100 mg/kg orally in mice for the promotional effect on recovery from coma; outline: as §2
Mus musculus [4] = test: Antihypoxic effect by the survival time (SVT) in mice at a dose of 30 mg/kg administered subcutaneously in mice; set-up: unit: % of control; settings: route subcutaneous; outline: as §1
Mus musculus [5] = test: Antihypoxic effect by the survival time (SVT) in mice at a dose of 30 mg/kg administered intraperitoneally in mice; settings: route intraperitoneal; outline: as §1
Mus musculus [6] = test: Time of recovery of spontaneous movement (SMT) in seconds was measured after administration of 200 mg/kg perorally in mice for the promotional effect on recovery from coma; settings: route oral; outline: as §2
Mus musculus [7] = test: Antihypoxic effect by the survival time (SVT) in mice at a dose of 3 mg/kg administered intravenously in mice; settings: route intravenous; outline: as §1
Mus musculus [8] = test: Time of recovery of righting reflux (RRT) in seconds was measured after administration of 200 mg/kg perorally in mice for the promotional effect on recovery from coma; settings: route oral; outline: as §2
Mus musculus [9] = test: Time of recovery of spontaneous movement (SMT) in seconds was measured after administration of 2.5 mg/kg intravenously in mice for the promotional effect on recovery from coma; settings: route intravenous
Outline: (§3)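 This is the concussion-induced coma model in male ICR mice (20–30 g), with saline-treated controls. Righting-reflex and spontaneous-movement recovery times were recorded in seconds. Animals with contused brain wounds at post-mortem were excluded. Groups were compared by Wilcoxon sum test.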

Mus musculus [10] = test: Time of recovery of righting reflux (RRT) in seconds was measured after administration of 2.5 mg/kg intravenously in mice for the promotional effect on recovery from coma; settings: route intravenous; outline: as §3
Mus musculus [11] = test: Antihypoxic effect by the survival time (SVT) in mice at a dose of 40 mg/kg administered intraperitoneally in mice; settings: route intraperitoneal; outline: as §1
Mus musculus [12] = test: Time of recovery of righting reflux (RRT) in seconds was measured after administration of 40 mg/kg intraperitoneally in mice for the promotional effect on recovery from coma; settings: route intraperitoneal
Outline: (§4)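 Male ICR mice (20–30 g); concussion-induced coma model of head injury. Control mice received the same amount of physiological saline. Brains examined post mortem and mice with contused wounds excluded. Recovery times in seconds (righting reflex or spontaneous movement) expressed as % of control; Wilcoxon sum test.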

Mus musculus [13] = test: Time of recovery of spontaneous movement (SMT) in seconds was measured after administration of 40 mg/kg intraperitoneally in mice for the promotional effect on recovery from coma; settings: route intraperitoneal; outline: as §4
Mus musculus [14] = test: Antihypoxic effect by the survival time (SVT) in mice at a dose of 100 mg/kg administered intraperitoneally in mice; outline: as §1

Compound	SVT (Mus musculus [1])	SMT (Mus musculus [2]; route oral)	RRT (Mus musculus [3]; route oral)	SVT (Mus musculus [4])	also measured
Cc1ccc(O)c2c1CCC2N.Cl (configuration not stated)	98.4	42.6 s	40.1 s	157.8	
CCCc1ccc2c(c1O)C(N)CC2.Cl (configuration not stated)	158	79.5 s	70.5 s	138	
Cc1cc(CN)c(O)c2c1CCC2N.Cl (configuration not stated)	110.2	79.3 s	69.9 s	74.3	
CNC1CCc2c(C)cc(C)c(O)c21.Cl (configuration not stated)		55.8 s	57.9 s	177.5	
Cc1cc(C(C)(C)C)c(O)c2c1CCC2N.Cl (configuration not stated)		113.5 s	90.6 s		SVT (Mus musculus [5]): 252.8
Cc1cc(I)c(O)c2c1CCC2N.Cl (configuration not stated)		92.3 s	81.1 s	184.6	
CC(C)(C)c1cc(C(C)(C)C)c2c(c1O)C(N)CC2.Cl (configuration not stated)	119.2	157.6 s	160.2 s		SVT (Mus musculus [5]): 171.3
Cl.NC1CCc2cccc(O)c21 (stereo in doubt; 11b)					SVT (Mus musculus [1]; 100 mg/kg): 78
CN(C)CCCN1c2ccccc2CCc2ccccc21.Cl [IMIPRAMINE HYDROCHLORIDE]	67.9	115.5 s	113.4 s		
Cc1cc(C)c2c(c1O)C(N)C(c1ccccc1)C2.Cl (configuration not stated)	149.1	37.6 s	31.1 s		SVT (Mus musculus [5]): 185.7
Cc1ccccc1C1Cc2c(C)cc(C)c(O)c2C1N.Cl (configuration not stated)	161.3	45.9 s	44.4 s		
CCCc1cc(CC)c2c(c1O)C(N)CC2.Cl (configuration not stated)	206.8	116.3 s	94.4 s	194.3	
Cl.NC1CCc2c(Cl)cc(Cl)c(O)c21 (configuration not stated)				65.8	
CN(C)CCOC(=O)COc1ccc(Cl)cc1 [MECLOFENOXATE]	106				SMT (Mus musculus [6]): 63.8 s; SVT (Mus musculus [7]): 133; RRT (Mus musculus [8]): 53.8 s
NC(=O)[C@@H]1CCCN1C(=O)[C@H](Cc1c[nH]cn1)NC(=O)[C@@H]1CCC(=O)N1 [PROTIRELIN]					SMT (Mus musculus [9]): 40.9 s; RRT (Mus musculus [10]): 40.8 s; SVT (Mus musculus [7]): 43.4
CC(=O)Nc1cc(C)c2c(c1O)C(N)CC2.Cl (configuration not stated)				46.8	
Cc1cc(C)c2c(c1O)C(N)C(C)(Cc1ccccc1)C2.Cl (configuration not stated)	167.3	32.6 s	29.9 s		
Cc1cc([N+](=O)[O-])c(O)c2c1CCC2N.Cl (configuration not stated)				189.7	
CCC(C)c1cc(C)c2c(c1O)C(N)CC2.Cl (configuration not stated)	234.8	23.3 s	18.9 s	276.5	

Compound	SVT (Mus musculus [1])	SMT (Mus musculus [2]; route oral)	RRT (Mus musculus [3]; route oral)	SVT (Mus musculus [4])	also measured
Cc1cc(C)c2c(c1O)C(N)C(c1ccccc1Cl)C2.Cl (configuration not stated)	151	33.8 s	35.8 s		
Cc1cc(C)c2c(c1O)C(N)C(C)(Cc1ccccc1)C2.Cl.O (configuration not stated)	197	28.8 s	33 s		
CCCC(C)C1(CC)C(=O)N=C([O-])NC1=O.[Na+] (configuration not stated) [PENTOBARBITAL SODIUM]					SVT (Mus musculus [11]): 306.7; RRT (Mus musculus [12]): 494 s; SMT (Mus musculus [13]): 283 s
Cc1cc(Br)c(O)c2c1CCC2N.Cl (configuration not stated)	130.1	83.4 s	81.5 s	308	
VITAMIN E	178				SMT (Mus musculus [2]): 83.5 s; SVT (Mus musculus [14]): 96.7; RRT (Mus musculus [3]): 92.2 s
Cc1cc(C)c2c(c1O)C(N)C(C)C2.Cl (configuration not stated)	237.7	71 s	79.1 s		
COc1c(C)cc(C)c2c1C(N)C(C)(c1ccccc1)C2.Cl (configuration not stated)	117.9	23.9 s	25 s		
Cc1cc(C)c2c(c1O)C(N)CC2.Cl (configuration not stated)	255.7	61.4 s	51.4 s	303.4	
COc1c(C)cc(C)c2c1C(N)C(C)(C)C2.Cl (configuration not stated)	164.3	39.2 s	43.6 s		
Cl.NC1CCc2cccc(O)c21 (stereo in doubt; 11a)		99.1 s	102 s		SVT (Mus musculus [1]; 100 mg/kg): 204.8
Cc1cc(C)c2c(c1O)C(N)C(C)(C)C2.Cl (configuration not stated)	288	53.9 s	37.2 s	298.1	
Cc1cc(C)c2c(c1O)C(N)C(C)(c1ccccc1)C2.Cl (configuration not stated)	171.6	34.7 s	34.1 s		
CCCc1cc(C)c2c(c1O)C(N)CC2.Cl (configuration not stated)	205.3			244.6	
Cc1cc(CC(C)C)c(O)c2c1CCC2N.Cl (configuration not stated)	149.9	76.1 s	59.3 s	281.4	
Cc1cc(C(C)(C)C)c(O)c(C(C)(C)C)c1 [BUTYLATED HYDROXYTOLUENE]	87.6	80.9 s	69.6 s		SVT (Mus musculus [14]; route intraperitoneal): 358.8
CCc1cc(C)c2c(c1O)C(N)C(c1ccccc1)C2.Cl (configuration not stated)	97.4	94.4 s	89.2 s		
CCCCNC1CCc2c(C)cc(C)c(O)c21.Cl (configuration not stated)	187.3	57.7 s	55.3 s		
Cc1cc(C)c2c(c1O)C(N)C(Cc1ccccc1)C2.Cl (configuration not stated)	148	38.6 s	47 s		
Cl.NC1CCc2c(O)cccc21 (configuration not stated)	103.9				
